# From ChEMBL document CHEMBL4145686, “Discovery of a Potent and Selective Steroidal Glucocorticoid Receptor Antagonist (ORIC-101)” (J Med Chem, 2018)
# Key:
# [1] = Half life in mouse at 0.5 mg/kg, iv; format: ADME, organism-based; details: in vivo
# [2] = Unbound plasma concentration in nude mouse xenografted with human OVCAR5 cells at 25 to 75 mg/kg, po dosed as gavage and measured after 6 hrs; format: ADME, organism-based; details: in vivo
# Outline: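 OVCAR5 xenograft mice received dexamethasone 0.5 mg/kg by intraperitoneal injection with or without a single oral gavage dose of the antagonist at 25, 50 or 75 mg/kg. Tumors and plasma collected 6 h later. Tumor FKBP5 mRNA measured by RT-qPCR. Unbound plasma concentration of the antagonist determined, n = 4 mice per group. FKBP5 effects tested by one-way ANOVA with Dunnett's test versus the vehicle group.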
# Glucocorticoid receptor = target: T1, Glucocorticoid receptor (Homo sapiens, UniProt P04150); assay: Antagonist activity at GR in human PBMC assessed as reduction in dexamethasone-induced FKBP5 gene expression incubated for 6 hrs by RT-qPCR method; format: cell-based
# T1 sequence (P04150 whole entry): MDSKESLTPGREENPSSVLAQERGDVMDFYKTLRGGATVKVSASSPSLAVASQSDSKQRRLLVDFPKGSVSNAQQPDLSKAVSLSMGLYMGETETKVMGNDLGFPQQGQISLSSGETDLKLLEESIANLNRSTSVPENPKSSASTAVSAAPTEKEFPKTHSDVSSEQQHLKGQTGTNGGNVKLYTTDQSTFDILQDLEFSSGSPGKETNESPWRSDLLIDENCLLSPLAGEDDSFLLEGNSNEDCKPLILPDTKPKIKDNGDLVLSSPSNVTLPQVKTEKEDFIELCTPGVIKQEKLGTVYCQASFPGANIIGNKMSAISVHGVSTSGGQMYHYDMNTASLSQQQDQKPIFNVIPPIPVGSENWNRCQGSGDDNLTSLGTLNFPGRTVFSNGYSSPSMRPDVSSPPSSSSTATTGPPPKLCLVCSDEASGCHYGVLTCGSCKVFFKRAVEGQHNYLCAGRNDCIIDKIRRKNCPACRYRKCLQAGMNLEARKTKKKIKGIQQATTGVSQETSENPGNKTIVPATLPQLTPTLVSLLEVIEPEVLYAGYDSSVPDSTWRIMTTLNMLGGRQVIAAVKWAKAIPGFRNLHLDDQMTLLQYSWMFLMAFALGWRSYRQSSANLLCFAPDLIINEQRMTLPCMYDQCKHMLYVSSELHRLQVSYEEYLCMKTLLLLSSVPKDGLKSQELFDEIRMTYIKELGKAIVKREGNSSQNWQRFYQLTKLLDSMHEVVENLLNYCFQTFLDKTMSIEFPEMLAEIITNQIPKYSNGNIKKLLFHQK
# [3] = target: T2, Mineralocorticoid receptor (Homo sapiens, UniProt P08235); assay: Agonist activity at human MR expressed in CHO-K1 cells assessed as increase in protein interaction between MR and its coactivator SRC at 5 uM incubated for 24 hrs by beta-galactosidase based chemiluminescence assay; format: cell-based; details: cho-k1, 24 h
# T2 sequence (P08235 whole entry): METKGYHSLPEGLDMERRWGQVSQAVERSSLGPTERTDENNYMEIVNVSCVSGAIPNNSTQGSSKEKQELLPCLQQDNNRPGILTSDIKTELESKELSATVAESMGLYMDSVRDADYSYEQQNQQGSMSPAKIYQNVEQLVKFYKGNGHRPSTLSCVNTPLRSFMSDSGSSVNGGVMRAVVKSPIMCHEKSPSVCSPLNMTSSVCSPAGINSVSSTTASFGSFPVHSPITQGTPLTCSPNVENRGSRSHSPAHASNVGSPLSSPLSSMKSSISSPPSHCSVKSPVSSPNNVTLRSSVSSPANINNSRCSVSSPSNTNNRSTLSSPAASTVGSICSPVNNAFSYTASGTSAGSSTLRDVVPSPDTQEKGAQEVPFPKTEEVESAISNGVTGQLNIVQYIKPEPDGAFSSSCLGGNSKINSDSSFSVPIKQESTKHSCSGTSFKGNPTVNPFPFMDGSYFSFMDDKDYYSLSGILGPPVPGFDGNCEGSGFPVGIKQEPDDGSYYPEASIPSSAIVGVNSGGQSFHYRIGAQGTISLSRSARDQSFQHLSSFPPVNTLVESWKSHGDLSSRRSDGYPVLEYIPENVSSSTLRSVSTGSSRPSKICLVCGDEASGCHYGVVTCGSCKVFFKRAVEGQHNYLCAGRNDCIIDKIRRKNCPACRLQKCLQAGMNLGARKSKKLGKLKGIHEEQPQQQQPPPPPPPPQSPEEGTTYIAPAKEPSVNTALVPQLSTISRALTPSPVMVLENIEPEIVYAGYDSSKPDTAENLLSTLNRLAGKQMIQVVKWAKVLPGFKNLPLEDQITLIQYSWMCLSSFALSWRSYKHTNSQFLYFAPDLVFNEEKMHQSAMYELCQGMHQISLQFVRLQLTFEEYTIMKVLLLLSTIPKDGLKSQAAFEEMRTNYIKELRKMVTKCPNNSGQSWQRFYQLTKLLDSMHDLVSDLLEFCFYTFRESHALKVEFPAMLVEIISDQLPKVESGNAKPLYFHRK
# Progesterone receptor = target: T3, Progesterone receptor (Homo sapiens, UniProt P06401); assay: Antagonist activity at human PR expressed in CHO-K1 cells assessed as reduction in progesterone-induced response incubated for 20 hrs by luciferase reporter gene assay; format: cell-based
# T3 sequence (P06401 whole entry): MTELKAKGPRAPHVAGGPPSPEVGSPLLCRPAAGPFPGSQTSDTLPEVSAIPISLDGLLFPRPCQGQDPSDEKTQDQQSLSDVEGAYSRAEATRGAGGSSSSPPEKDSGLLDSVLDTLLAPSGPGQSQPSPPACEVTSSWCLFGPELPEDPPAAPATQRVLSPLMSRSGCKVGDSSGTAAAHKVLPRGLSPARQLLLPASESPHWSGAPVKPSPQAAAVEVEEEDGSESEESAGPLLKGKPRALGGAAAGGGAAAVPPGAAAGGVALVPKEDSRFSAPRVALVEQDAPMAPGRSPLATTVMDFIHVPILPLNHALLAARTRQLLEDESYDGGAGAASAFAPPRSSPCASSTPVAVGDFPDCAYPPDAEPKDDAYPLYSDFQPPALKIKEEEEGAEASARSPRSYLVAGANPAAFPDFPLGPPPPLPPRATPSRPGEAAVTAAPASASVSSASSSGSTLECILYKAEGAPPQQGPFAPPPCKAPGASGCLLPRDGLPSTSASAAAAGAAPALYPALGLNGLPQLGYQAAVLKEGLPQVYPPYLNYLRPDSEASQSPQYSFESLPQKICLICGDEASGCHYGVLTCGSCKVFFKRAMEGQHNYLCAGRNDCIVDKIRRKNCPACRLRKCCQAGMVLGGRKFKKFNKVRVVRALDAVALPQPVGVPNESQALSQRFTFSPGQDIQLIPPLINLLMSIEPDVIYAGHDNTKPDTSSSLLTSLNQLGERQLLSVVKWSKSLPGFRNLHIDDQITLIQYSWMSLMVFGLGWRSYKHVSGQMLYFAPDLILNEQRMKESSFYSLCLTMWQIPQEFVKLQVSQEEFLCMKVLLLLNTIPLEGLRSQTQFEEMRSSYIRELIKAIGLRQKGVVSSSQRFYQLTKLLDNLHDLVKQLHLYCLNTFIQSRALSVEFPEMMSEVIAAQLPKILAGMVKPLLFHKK
smiles,measurement,setting,value
CC(C)N(C)c1ccc([C@H]2C[C@@]3(C)[C@@H](CC[C@@]3(O)C#CC(C)(C)C)[C@@H]3CCC4=CC(=O)CC[C@@H]4[C@H]32)cc1,half-life,[1],290 min
same,Cp(f),[2],0.02 to 0.12 µM
same,IC50,Glucocorticoid receptor,19.5 nM
same,Activity,[3],Not Active
same,IC50,Progesterone receptor,21 nM
